{"source": "ChEMBL document CHEMBL3525939", "about": "“Organic cation transporter-mediated renal secretion of ipratropium and tiotropium in rats and humans” (Drug Metab Dispos, 2011)", "molecules": {"B1": {"name": "Solute carrier family 22 member 2 (Rattus norvegicus) (protein)", "chain": "MSTVDDILEHIGEFHLFQKQTFFLLALLSGAFTPIYVGIVFLGFTPDHHCWSPGAAKLSQRCGWSQAEELNYTVPGLGPSDEASFLSQCMRYEVDWNQSTLDCVDPLSSLAADRNQLPLGPCEHGWVYNTPGSSIVTEFNLVCAHSWMLDLFQSVVNVGFFIGAMMIGYLADRFGRKFCLLVTILINAISGALMAISPNYAWMLVFRFLQGLVSKAGWLIGYILITEFVGLGYRRMVGICYQIAFTVGLLILAGVAYVIPNWRWLQFAVTLPNFCFLLYFWCIPESPRWLISQNKIVKAMKIIKHIAKKNGKSVPVSLQNLTPDEDAGKKLNPSFLDLVRTPQIRKHTLILMYNWFTSSVLYQGLIMHMGLAGDNIYLDFFYSALVEFPAAFIIILTIDRVGRRYPWAVSNMVAGAACLASVFIPDDLQWLKITIACLGRMGITMAYEMVCLVNAELYPTYIRNLGVLVCSSMCDIGGIITPFLVYRLTDIWMEFPLVVFAVVGLVAGALVLLLPETKGKALPETIEDAENMQRPRKKKEKRIYLQVKQADRPLS"}}, "key": {"[1]": {"target": "T1, Solute carrier family 22 member 2 (Rattus norvegicus, UniProt Q9R0W2)", "T1 sequence (Q9R0W2 whole entry)": "B1 chain", "assay": "Binding affinity to rat Oct2 assessed as transporter-mediated drug uptake", "format": "ADME", "method_in_brief": "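[3H]ipratropium (10 nM) uptake into HEK293/rOct2 cells over 30 sec at pH 7.4, 37°C, in HEPES-buffered saline transport buffer. Mock-cell uptake subtracted to give transporter-mediated uptake. Cells lysed in Triton X-100, counted by liquid scintillation, normalised to protein. Km and Vmax from non-linear least-squares fit to Michaelis-Menten equation. n = 4, mean ± SEM.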"}, "Kidney [2]": {"test_system": "Kidney", "assay": "Drug uptake in Wistar rat kidney slice at 10 nM at pH 7.4 at 37 degC after 1 min", "format": "ADME, tissue-based", "conditions": "pH 7.4, 1 min, 0.01 µM", "method_in_brief": "(§1)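 Rat kidney slices incubated with [3H]ipratropium or [3H]tiotropium (10 nM) for 1 min at 37°C and pH 7.4. Each inhibitor given at 1 mM. Adhering water estimated from [14C]inulin uptake. Uptake expressed as percent of control without inhibitor. Mean ± SEM of 4 slices; significance by Student's t-test, p<0.05.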"}, "Kidney [3]": {"test_system": "Kidney", "assay": "Drug uptake in Wistar rat kidney slice at 10 nM at pH 7.4 at 37 degC after 1 min relative to control in presence 1 mM MPP+", "format": "ADME, tissue-based", "set-up": "interact cpd dose 1 mM", "conditions": "pH 7.4, 1 min, 0.01 µM", "method_in_brief": "as §1"}, "Kidney [4]": {"test_system": "Kidney", "assay": "Drug uptake in Wistar rat kidney slice at 10 nM at pH 7.4 at 37 degC after 1 min relative to control in presence of 1 mM estrone 3-sulfate", "format": "ADME, tissue-based", "set-up": "interact cpd dose 1 mM", "conditions": "pH 7.4, 1 min, 0.01 µM", "method_in_brief": "as §1"}, "Kidney [5]": {"test_system": "Kidney", "assay": "Drug uptake in Wistar rat kidney slice at 10 nM at pH 7.4 at 37 degC after 1 min relative to control in presence of 1 mM quinidine", "format": "ADME, tissue-based", "set-up": "interact cpd dose 1 mM", "conditions": "pH 7.4, 1 min, 0.01 µM", "method_in_brief": "as §1"}, "Kidney [6]": {"test_system": "Kidney", "assay": "Drug uptake in Wistar rat kidney slice at 10 nM at pH 7.4 at 37 degC after 1 min relative to control in presence of 1 mM PAH", "format": "ADME, tissue-based", "set-up": "interact cpd dose 1 mM", "conditions": "pH 7.4, 1 min, 0.01 µM", "method_in_brief": "as §1"}, "OCT2 (SLC22A2) [7]": {"target": "T2, OCT2 (SLC22A2) (Homo sapiens, UniProt O15244)", "T2 sequence (O15244 whole entry)": "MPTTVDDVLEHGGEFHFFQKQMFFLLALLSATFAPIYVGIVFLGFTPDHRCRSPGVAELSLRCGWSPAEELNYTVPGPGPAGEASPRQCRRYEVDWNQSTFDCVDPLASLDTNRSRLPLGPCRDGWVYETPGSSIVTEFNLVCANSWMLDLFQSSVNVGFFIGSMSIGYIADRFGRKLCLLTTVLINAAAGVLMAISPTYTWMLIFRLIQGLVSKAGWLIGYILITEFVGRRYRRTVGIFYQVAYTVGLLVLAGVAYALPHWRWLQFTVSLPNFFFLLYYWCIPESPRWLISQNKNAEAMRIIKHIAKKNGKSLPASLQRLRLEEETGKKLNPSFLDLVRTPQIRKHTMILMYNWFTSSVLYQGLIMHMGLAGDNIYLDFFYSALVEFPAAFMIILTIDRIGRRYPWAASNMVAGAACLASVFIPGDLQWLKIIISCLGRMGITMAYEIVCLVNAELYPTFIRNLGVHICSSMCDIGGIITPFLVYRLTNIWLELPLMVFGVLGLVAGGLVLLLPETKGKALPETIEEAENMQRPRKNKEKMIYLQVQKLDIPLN", "assay": "Drug uptake in human Oct2 expressed HEK293 cells at 10 nM at pH 7.4 at 37 degC after 1 min relative to mock cells", "format": "ADME, cell-based", "conditions": "HEK293 cells expressing human Oct2, pH 7.4, read-out: FC", "method_in_brief": "(§2)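 Transfected HEK293 cells (antibiotic-selected; DMEM with 10% FBS) plated at 1 × 10^5 cells/cm2 and used after 2 days. Uptake of [3H]ipratropium or [3H]tiotropium (10 nM) for 1 min at pH 7.4, 37°C, in HEPES-buffered saline. Cells washed ice-cold, lysed in Triton X-100, counted by scintillation, normalised to protein. Uptake compared with vector-only Mock cells. n = 4.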"}, "Kidney [8]": {"test_system": "Kidney", "assay": "Drug uptake in Wistar rat kidney slice at 10 nM at pH 7.4 at 37 degC after 1 min relative to control in presence of 1 mM TEA+", "format": "ADME, tissue-based", "set-up": "interact cpd dose 1 mM", "conditions": "pH 7.4, 1 min, 0.01 µM", "method_in_brief": "as §1"}, "Kidney [9]": {"test_system": "Kidney", "assay": "Drug uptake in Wistar rat kidney slice at 10 nM at pH 7.4 at 37 degC after 1 min relative to control in presence of 1 mM cimetidine", "format": "ADME, tissue-based", "set-up": "interact cpd dose 1 mM", "conditions": "pH 7.4, 1 min, 0.01 µM", "method_in_brief": "as §1"}, "Oct1 (Slc22a1)": {"target": "T3, Oct1 (Slc22a1) (Rattus norvegicus, UniProt Q63089)", "T3 sequence (Q63089 whole entry)": "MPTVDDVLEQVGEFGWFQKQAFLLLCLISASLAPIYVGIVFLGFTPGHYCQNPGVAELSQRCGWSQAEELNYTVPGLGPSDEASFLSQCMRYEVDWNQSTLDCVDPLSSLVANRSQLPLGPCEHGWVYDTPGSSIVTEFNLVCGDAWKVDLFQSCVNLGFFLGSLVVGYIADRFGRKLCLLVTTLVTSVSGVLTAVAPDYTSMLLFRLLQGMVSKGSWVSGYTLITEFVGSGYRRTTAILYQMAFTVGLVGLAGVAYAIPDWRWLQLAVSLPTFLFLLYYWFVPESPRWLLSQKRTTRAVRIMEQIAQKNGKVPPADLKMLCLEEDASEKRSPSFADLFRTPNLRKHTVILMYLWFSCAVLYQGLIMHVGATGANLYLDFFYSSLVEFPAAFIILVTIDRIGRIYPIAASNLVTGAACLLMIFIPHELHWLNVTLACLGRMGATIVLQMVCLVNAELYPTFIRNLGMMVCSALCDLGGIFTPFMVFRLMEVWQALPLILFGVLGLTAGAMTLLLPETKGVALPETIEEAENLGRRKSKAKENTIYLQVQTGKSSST", "assay": "Drug uptake in rat Oct1 expressed HEK293 cells at 10 nM at pH 7.4 at 37 degC after 1 min relative to mock cells", "format": "ADME, cell-based", "conditions": "HEK293 cells expressing rat Oct1, pH 7.4, read-out: FC", "method_in_brief": "as §2"}, "Oct2 (Slc22a2) [10]": {"target": "T4, Oct2 (Slc22a2) (Rattus norvegicus, UniProt Q9R0W2)", "T4 sequence (Q9R0W2 whole entry)": "B1 chain", "assay": "Drug uptake in rat Oct2 expressed HEK293 cells at 10 nM at pH 7.4 at 37 degC after 1 min relative to mock cells", "format": "ADME, cell-based", "conditions": "HEK293 cells expressing rat Oct2, pH 7.4, read-out: FC", "method_in_brief": "as §2"}, "Kidney [11]": {"test_system": "Kidney", "assay": "Drug uptake in Wistar rat kidney slice at 10 nM at pH 7.4 at 37 degC after 1 min relative to control in presence of ipratropium", "format": "ADME, tissue-based", "conditions": "pH 7.4, 1 min, 0.01 µM", "method_in_brief": "as §1"}, "Kidney [12]": {"test_system": "Kidney", "assay": "Drug uptake in Wistar rat kidney slice at 10 nM at pH 7.4 at 37 degC after 1 min relative to control in presence of 1 mM imipramine", "format": "ADME, tissue-based", "set-up": "interact cpd dose 1 mM", "conditions": "pH 7.4, 1 min, 0.01 µM", "method_in_brief": "as §1"}, "[13]": {"substrate": "NCCc1ccc(O)c(O)c1", "assay": "cells, lysate or membranes named"}}}
{"molecule": "C[n+]1ccc(-c2ccccc2)cc1", "values": [{"measurement": "Km", "setting": "[1]", "result": 17, "unit": "µM"}]}
{"molecule": "C[N+]1(C)[C@@H]2C[C@@H](OC(=O)C(O)(c3cccs3)c3cccs3)C[C@@H]1[C@H]1O[C@H]12.[Br-]", "values": [{"measurement": "Drug uptake", "setting": "Kidney [2]", "result": 100, "unit": "%"}, {"measurement": "Drug uptake", "setting": "Kidney [3]", "result": 39.8, "unit": "%"}, {"measurement": "Drug uptake", "setting": "Kidney [4]", "result": 104, "unit": "%"}, {"measurement": "Drug uptake", "setting": "Kidney [5]", "result": 34.9, "unit": "%"}, {"measurement": "Drug uptake", "setting": "Kidney [6]", "result": 97.4, "unit": "%"}, {"measurement": "uptake ratio at 1 min, 0.01 µM", "setting": "OCT2 (SLC22A2) [7]", "result": 8.5}, {"measurement": "Drug uptake", "setting": "Kidney [8]", "result": 67.3, "unit": "%"}, {"measurement": "Drug uptake", "setting": "Kidney [9]", "result": 54.5, "unit": "%"}, {"measurement": "uptake ratio at 1 min, 0.01 µM", "setting": "Oct1 (Slc22a1)", "result": 8.4}, {"measurement": "uptake ratio at 1 min, 0.01 µM", "setting": "Oct2 (Slc22a2) [10]", "result": 3}, {"measurement": "Drug uptake", "setting": "Kidney [11]", "result": 25.6, "unit": "%"}, {"measurement": "Drug uptake", "setting": "Kidney [12]", "result": 36.7, "unit": "%"}]}
{"molecule": "B1", "values": [{"measurement": "Km", "setting": "[13]", "result": 650, "unit": "µM"}]}
